Assay outcomes deposited in PubChem by The Scripps Research Institute Molecular Screening Center.
Shown are actives, neighbours in structure and some others; about 2.8% of the full set was active somewhere.
pPAFAH inh – pPAFAH (human) enzyme inhibition. Q13093. recombinant pPAFAH, FP-rhodamine probe fluorescence polarization. inhibition, % at 3.39 µM. 330,000 compounds, 1.5% hits. AID 463082;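 active means inhibition above the mean inhibition across the screen plus 3 SD, cut at about 25% in these data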;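 further: inhibitors block binding of the rhodamine activity-based probe so polarization drops; 0% = enzyme with DMSO and 100% = wells lacking pPAFAH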
Target sequence (Q13093 whole entry, looked up): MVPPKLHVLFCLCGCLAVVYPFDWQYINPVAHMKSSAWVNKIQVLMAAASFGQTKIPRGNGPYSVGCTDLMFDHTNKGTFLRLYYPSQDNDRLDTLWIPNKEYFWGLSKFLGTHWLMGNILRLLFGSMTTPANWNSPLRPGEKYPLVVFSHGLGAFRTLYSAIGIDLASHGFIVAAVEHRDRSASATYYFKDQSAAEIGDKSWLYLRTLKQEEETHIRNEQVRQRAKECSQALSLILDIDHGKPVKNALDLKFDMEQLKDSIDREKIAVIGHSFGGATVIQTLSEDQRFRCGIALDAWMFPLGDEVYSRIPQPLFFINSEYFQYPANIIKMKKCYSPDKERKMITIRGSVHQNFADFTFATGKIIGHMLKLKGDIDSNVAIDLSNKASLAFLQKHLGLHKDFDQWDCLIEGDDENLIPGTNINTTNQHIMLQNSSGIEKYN
PAFAH1B3 FP inh – PAFAH1B3 (human) inhibition; Q15102; recombinant PAFAH1B3, FP-rhodamine probe, fluorescence polarization; inhibition, % at 3.39 µM; 340,000 compounds, 0.28% hits;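 active means inhibition above the screen-wide average of all tested compounds plus 3 SD, cut at about 25% in these data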;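 further: 0% = enzyme with DMSO only and 100% = wells lacking PAFAH1B3 protein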
HTRA1 inh – inhibitors of human serine peptidase HTRA1; Q92743; recombinant HTRA1, FP-rhodamine activity-based probe, fluorescence polarization; inhibition, % at 5.96 µM; 340,000 compounds, 0.5% hits; AID 504803; in the data active means inhibition above about 36%;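 further: 0% = enzyme with DMSO and 100% = wells lacking enzyme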
mABHD4 FP – ABHD4 (mouse) inhibition, primary FP screen. inhibition, % at 8.92 µM. purified mABHD4, FP-Rh probe fluorescence polarization. AID 720543. 370,000 compounds, 0.54% hits. Q8VD66;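 active means inhibition exceeding the mean over every tested compound plus 3 SD, cut at about 30% in these data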;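 further: 0% = plate median of compound wells and 100% = S159A mutant with DMSO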
Target sequence (Q8VD66 whole entry, looked up): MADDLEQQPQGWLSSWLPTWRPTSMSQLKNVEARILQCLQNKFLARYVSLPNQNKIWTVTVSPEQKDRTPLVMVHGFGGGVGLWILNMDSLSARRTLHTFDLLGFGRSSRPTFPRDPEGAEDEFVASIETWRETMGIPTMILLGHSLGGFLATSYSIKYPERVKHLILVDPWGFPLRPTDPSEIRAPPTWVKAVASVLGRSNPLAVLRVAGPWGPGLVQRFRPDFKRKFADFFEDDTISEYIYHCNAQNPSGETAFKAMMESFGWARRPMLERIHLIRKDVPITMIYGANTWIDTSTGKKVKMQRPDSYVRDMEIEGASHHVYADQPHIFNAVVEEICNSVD
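Assay system: wild-type mouse ABHD4 protein; compound: single nominal dose of 8.92 µM, 0.89% DMSO final; schedule: 45 min + 60 min at 25 °C; measured by: FP readout, ex 525 nm / em 598 nm; evaluation: % inhibition of FP-Rh probe binding versus controls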
PAFAH2 FP inh – PAFAH2 (human) inhibition; inhibition, % at 3.39 µM; AID 492956; Q99487; 340,000 compounds, 0.99% hits; recombinant PAFAH2, FP-rhodamine activity probe, fluorescence polarization;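 active means inhibition above the mean over all tested compounds plus 3 SD, cut at about 30% in these data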;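 further: inhibitors block probe labeling of enzyme so polarization drops; 0% = enzyme with DMSO and 100% = wells lacking PAFAH2 protein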
PAFAH1B2 inh – PAFAH1B2 (human) inhibition | P68402 | recombinant PAFAH1B2, FP-rhodamine activity probe, fluorescence polarization | AID 492953 | 340,000 compounds, 1.2% hits | inhibition, % at 3.39 µM;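 active means inhibition above the mean of all tested compounds plus 3 SD, cut at about 24% in these data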;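 further: 0% = enzyme with DMSO and 100% = wells lacking PAFAH1B2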
pPAFAH FP conf – confirmation of human plasma PAF acetylhydrolase (pPAFAH) inhibitors; shares compounds with pPAFAH inh; recombinant pPAFAH, FP-Rh probe fluorescence polarization; inhibition, % at 3.39 µM; 2,300 compounds, 72% hits;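 active means mean inhibition of the triplicate above the hit cutoff set for the earlier primary screen, cut at about 25% in these data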;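 further: 0% = enzyme with DMSO and 100% = wells lacking pPAFAH enzyme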
* marks the source's active call; other numbers are inactive results; x = no result given.

SMILES | pPAFAH inh | PAFAH1B3 FP inh | HTRA1 inh | mABHD4 FP | PAFAH2 FP inh | PAFAH1B2 inh | pPAFAH FP conf
C/C(=N\OCc1nc2ccccc2c(=O)n1/N=C/c1cc(C)cc([N+](=O)[O-])c1O)c1ccccc1 | 45.6* | 3.6 | -0.2 | 8.5 | 1.6 | 0.0 | 4.3
O=C1N=c2ccccc2=C1c1sc(=O)[nH]c1O | -0.3 | x | x | 9.2 | x | x | x
O=C(Nc1ccc(O)c(-c2nc3ccccc3s2)c1)c1cccs1 | 15.6 | 3.9 | -16.8 | -0.7 | 9.7 | -3.2 | x
CC(C)=CCC/C(C)=C/CNC(=O)C[C@H]1C[C@H](C(=O)N2CCOCC2)[C@@]2(CCC3CCCC3)c3[nH]c4cc(CCC(=O)N(C)C)ccc4c3CCN2C1=O | 39.3* | 7.2 | 9.9 | -0.9 | 2.0 | 6.2 | 27.3*
CC(C)=CCC/C(C)=C/CNC(=O)C[C@H]1C[C@H](C(=O)N(C(C)C)C(C)C)[C@@]2(C)c3[nH]c4cc(CCC(=O)N(C)C)ccc4c3CCN2C1=O | 67.9* | 3.9 | -10.2 | 0.6 | -1.7 | 3.5 | 58.7*
COc1cc2c(cc1OC)C(c1ccccc1C)CC(=O)N2 (configuration not stated) | 67.2* | 5.8 | 10.0 | -4.4 | 0.8 | 2.9 | 3.5
COc1ccc(-c2csc(NC(=O)c3ccccc3NS(=O)(=O)c3ccc(C)cc3)n2)cc1 | 39.0* | 6.0 | -49.8 | -31.9 | 35.8* | 14.6 | 49.1*
COc1cc(/C=N/NC(=O)c2ccc(CN3C(=O)c4cccc5cccc3c45)cc2)cc(OC)c1O | 38.4* | 19.3 | -3.4 | 14.0 | -14.4 | 8.7 | 20.3
CCCCn1c(N)c(N(CCOC)C(=O)c2ccc(-c3cccc(C(F)(F)F)c3)o2)c(=O)[nH]c1=O | 39.1* | 0.9 | -3.0 | -10.5 | -9.6 | 1.9 | 17.0
Cn1cccc1C(=O)N1CCN(S(=O)(=O)c2ccc([N+](=O)[O-])cc2)CC1 | x | x | x | 10.2 | x | x | x
O=c1oc2c(O)c(O)cc3c(=O)oc4c(O)c(O)cc1c4c23 | 93.1* | 67.6* | 22.9 | x | 85.2* | 88.2* | 91.8*
O=C(O)c1ccc(N=Cc2c(O)ccc3oc4c(c23)CCCC4)cc1 | -0.8 | 4.2 | 8.9 | -2.6 | 6.8 | -2.2 | x
COc1ccc(N(CC(=O)Nc2cc(C)ccc2OC)S(=O)(=O)c2c(C)noc2C)cc1 | 44.7* | 3.9 | -7.4 | -4.2 | 0.8 | -0.4 | 7.9
CCC(C)Sc1nc2c(c(=O)[nH]1)C(c1cccs1)C1=C(CCCC1=O)N2 (configuration not stated) | 38.0* | 7.8 | -2.5 | 1.8 | 8.4 | 9.8 | 19.8
O=C(O)c1cc(N/N=C/c2ccc(N3CCOCC3)s2)ccc1Cl | 73.9* | 8.9 | 25.8 | 43.5* | 16.0 | 1.2 | 18.9
O=C(Nc1nc2ccsc2c(=O)s1)C1CCC1 | 35.6* | x | x | -3.7 | x | x | 1.4
Nc1ccc2c(c1)C/C(=C/c1ccco1)C2=O | 84.3* | 6.9 | 6.6 | 17.2 | 8.7 | -7.9 | 6.5
COCCCNC(=O)C[C@H]1C[C@@]2(C(=O)OC)C(=C[C@H](COCc3ccccc3)O[C@@H]2C)N(Cc2cccc3ccccc23)C1=O | x | x | x | -6.3 | x | x | x
O=S(=O)(NCC(c1ccc2c(c1)OCO2)N1CCOCC1)c1ccc(F)cc1 (configuration not stated) | 4.6 | 1.2 | 4.1 | 1.9 | -2.4 | 2.6 | x
Cc1nc(N)nc(N)c1Oc1ccc(Cl)cc1 | x | 3.8 | -3.0 | -0.7 | -1.4 | 7.0 | x
C=CCN(CC=C)C(=O)C1c2ccccc2Oc2ccccc21 | x | x | 0.9 | 0.6 | x | x | x
CCOC(=O)[C@]12CCCC3=C1N(CCC3)C(=O)[C@@H](CC(=O)NCc1cccc(C(F)(F)F)c1)C2 | x | x | x | 3.9 | x | x | x
N#C/C=C1/NC(=O)c2ccccc2S1 | 56.6* | 3.8 | -4.5 | 9.2 | -2.2 | -1.9 | 5.3
CCCC(C)NC(=O)COC(=O)c1cc(Br)c(Br)s1 (configuration not stated) | 8.3 | 7.3 | 7.5 | 3.6 | 24.2 | -1.5 | x
COc1ccc(C(=O)OCn2nnc3ccccc3c2=O)cc1[N+](=O)[O-] | -1.2 | 5.2 | 1.2 | -5.0 | 15.1 | 4.3 | x
SMILES | pPAFAH inh | PAFAH1B3 FP inh | HTRA1 inh | mABHD4 FP | PAFAH2 FP inh | PAFAH1B2 inh | pPAFAH FP conf
CC1(C)CC(=O)C=C(C2CC2)C1=O | x | x | x | 0.2 | x | x | x
COc1ccc(-c2coc3cc(OC(=O)N4CCOCC4)ccc3c2=O)cc1 | 50.8* | 4.9 | 0.9 | 1.1 | 6.8 | -8.0 | 42.7*
COc1ccc2[nH]c(=O)c(CN(C3CCCCC3)C(c3nnnn3Cc3ccco3)C(C)C)cc2c1 (configuration not stated) | 36.5* | -6.1 | -20.8 | x | -0.4 | -0.8 | 27.7*
CCCc1cc2c(-c3ccccc3)cc(=O)oc2cc1OCc1ccc(C(=O)O)o1 | 53.8* | -1.2 | -61.0 | -4.2 | -2.1 | 7.5 | 47.5*
O=C(Nc1ccc(S(=O)(=O)Nc2nccs2)cc1)c1ccc(=O)[nH]c1 | 38.7* | 30.1* | 7.8 | 13.2 | 10.3 | 12.4 | 5.5
Cc1ccc(Cl)cc1NS(=O)(=O)c1ccccc1 | x | 13.7 | -5.5 | -3.3 | 4.9 | 0.9 | x
COc1ccc(CNC(=O)COC(=O)CCCOc2ccc(Cl)cc2Cl)cc1 | 34.6* | 4.9 | -10.7 | -16.5 | 1.4 | 2.2 | 20.4
COc1ccccc1Oc1c(C)oc2c(CN3CCN(CCO)CC3)c(O)ccc2c1=O | 41.1* | x | x | -1.2 | x | x | 4.1
CCN(CC(=O)Nc1c(F)cccc1F)C(=O)c1ccc(N2CCCC2)c([N+](=O)[O-])c1 | -1.2 | 3.9 | -6.5 | -0.8 | 0.2 | 1.0 | x
O=C1c2ccccc2C(=O)N1S(=O)(=O)c1ccccc1 | 2.8 | 7.2 | 3.3 | 1.6 | 1.4 | 11.0 | x
CCC(=O)OCC(=O)Nc1cc([N+](=O)[O-])ccc1OC | 4.3 | 0.9 | 4.5 | 0.5 | -2.8 | 0.4 | x
Cc1cc(C)cc(NC(=O)OC2CCC23CCCCC3)c1 (configuration not stated) | x | x | x | -0.2 | x | x | x
N#Cc1c(SCC(=O)Nc2nccs2)sc2c(O)cc(=O)[nH]c12 | 37.4* | 21.8 | -7.5 | -23.4 | 32.2* | 16.7 | 9.8
Cc1[nH]n(-c2nc(-c3ccccc3F)cc(=O)[nH]2)c(=O)c1CCO | 40.5* | -2.6 | -2.8 | 3.9 | 2.6 | 2.3 | 6.2
Cc1ccc(-n2c(Cc3cccs3)nnc2SCc2ccc(Br)cc2)cc1 | x | x | x | -8.6 | x | x | x
COc1ccc(S[C@]2(C(=O)N(C)C)CC(=O)N(C(=O)CCc3ccccc3)[C@@H]2c2ccc(OC)cc2)cc1 | x | x | x | -5.3 | x | x | x
Cc1cccc(C)c1NC(=O)CN(C)C(=O)c1cc(S(=O)(=O)N(C)C)ccc1N1CCCC1 | 35.3* | 7.4 | -5.5 | 3.0 | 2.0 | -2.8 | 3.8
O=C1NN(c2ccc(F)c(Cl)c2)C(=O)/C1=C\c1cccc(OC(=O)c2cccs2)c1 | 40.2* | 12.2 | 34.8 | 31.8* | 34.5* | 42.5* | 40.9*
